Test results as given in ChEMBL document CHEMBL1127327, “Novel series of TSAO-T derivatives. Synthesis and anti-HIV-1 activity of 4-, 5-, and 6-substituted pyrimidine analogues” (J Med Chem, 1994).
pEC50: −log10 of the molar value. Where “and” joins values, the source holds several entries; their conditions need not be identical. Equal entries are not always repeated.

Legend:
MT4 [1] = assay: Concentration required for 50% of cell death on MT-4 cell lines; assay type: functional, Homo sapiens
In short: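 Mock-infected MT-4 cells (5 × 10^5 cells/mL) in fresh culture medium, mixed in microtiter wells with dilutions of test compound. After 5 days, viable cells counted by trypan blue staining. CC50 taken as the compound concentration that reduces the number of mock-infected MT-4 cells by 50%.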

MT4 [2] = assay: Selectivity index (ratio CC50/EC50) in MT-4 cells is measured; assay type: functional
In short: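 Ratio of CC50 to EC50, both from MT-4 cultures read after 5 days by trypan blue viable-cell counts. CC50 is the concentration reducing mock-infected MT-4 cell number by 50%. EC50 comes from HIV-infected MT-4 cells (100 CCID50 per mL, 5 × 10^5 cells/mL).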

CCRF-CEM [3] = assay: Effective concentration against HIV-2 induced cytopathicity in CEM cells; assay type: functional, cell-based; settings: Homo sapiens
In short: (§1)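 CEM cells at 5 × 10^5 cells/mL in fresh medium, infected with HIV-1 or HIV-2 at 100 CCID50 per mL of suspension, then mixed 1:1 with serial compound dilutions. Virus-induced syncytia were counted microscopically after 4 days. EC50 is the concentration reducing syncytium number by 50%.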

CCRF-CEM [4] = assay: Effective concentration against HIV-1 induced cytopathicity in CEM cells; assay type: functional, cell-based; settings: Homo sapiens; in short: as §1
[5] = system: Human immunodeficiency virus; assay: Effective concentration against HIV-1 induced cytopathicity in MT-4 cells; assay type: functional, organism-based, MT4
In short: (§2)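 MT-4 cells at 5 × 10^5 cells/mL, infected with HIV-1 or HIV-2 at 100 CCID50 per mL, then mixed 1:1 with serial compound dilutions. After 5 days, viable cells in infected and mock-infected cultures were counted by trypan blue exclusion. EC50 is the concentration giving a 50% reduction in virus-induced loss of viable cells.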

MT4 [6] = assay: Effective concentration against HIV-2 induced cytopathicity in MT-4 cells; assay type: functional, cell-based; settings: Homo sapiens; in short: as §2
[7] = Human immunodeficiency virus 1, MT4

| Structure (SMILES) | CC50 (MT4 [1]) | Selectivity index (MT4 [2]) | pEC50 (CCRF-CEM [3]) | pEC50 (CCRF-CEM [4]) | pEC50 ([5]; mt4) | pEC50 [5, 7] | pEC50 (MT4 [6]) |
| --- | --- | --- | --- | --- | --- | --- | --- |
| CCc1cn([C@@H]2O[C@H](CO[Si](C)(C)C(C)(C)C)[C@@]3(OS(=O)(=O)C=C3N)[C@H]2O[Si](C)(C)C(C)(C)C)c(=O)[nH]c1=O | 5.3 µM | 88 |  |  |  |  |  |
| CC(C)(C)[Si](C)(C)OC[C@H]1O[C@@H](n2ccc(=O)[nH]c2=O)[C@H](O[Si](C)(C)C(C)(C)C)C12OS(=O)(=O)C=C2N (some centres undefined) | 14 µM | 74 |  |  |  |  |  |
| Cc1cn([C@@H]2O[C@H](CO[Si](C)(C)C(C)(C)C)C3(OS(=O)(=O)C=C3N)[C@H]2O[Si](C)(C)C(C)(C)C)c(=O)[nH]c1=O (some centres undefined) | 13 µM | 217 | < 5.15 | 7.36 |  |  |  |
| Cc1cn([C@@H]2O[C@H](CO[Si](C)(C)C(C)(C)C)[C@@]3(OS(=O)(=O)C=C3N)[C@H]2O[Si](C)(C)C(C)(C)C)c(=O)nc1N | 30 µM | 250 | < 4.87 | 7.30 |  |  |  |
| CC(C)(C)[Si](C)(C)OC[C@H]1O[C@@H](n2ccc(N)nc2=O)[C@H](O[Si](C)(C)C(C)(C)C)[C@]12OS(=O)(=O)C=C2N | > 350 µM | 460 | < 3.46 | 5.86 |  |  |  |
| CC(C)(C)[Si](C)(C)OC[C@H]1O[C@@H](n2cc(Br)c(=O)[nH]c2=O)[C@H](O[Si](C)(C)C(C)(C)C)[C@]12OS(=O)(=O)C=C2N | 3.6 µM | 11 |  |  | 6.49 and < 5.62 |  |  |
| CNc1nc(=O)n([C@@H]2O[C@H](CO[Si](C)(C)C(C)(C)C)[C@@]3(OS(=O)(=O)C=C3N)[C@H]2O[Si](C)(C)C(C)(C)C)cc1C | 26 µM | 217 | < 4.48 | 6.96 |  |  |  |
| CC(C)(C)[Si](C)(C)OC[C@H]1O[C@@H]2[C@H](O[Si](C)(C)C(C)(C)C)[C@]13OS(=O)(=O)C=C3Nc1cc(=O)[nH]c(=O)n12 | 16 µM | 2.7 |  |  | 5.23 and < 4.92 |  |  |
| CC(C)(C)[Si](C)(C)OC[C@H]1O[C@@H](n2cc(I)c(=O)[nH]c2=O)[C@H](O[Si](C)(C)C(C)(C)C)[C@]12OS(=O)(=O)C=C2N | 12 µM | 133 | < 5.24 | 7.52 |  |  |  |
| CC(C)(C)[Si](C)(C)OC[C@H]1O[C@@H](n2cc(C(F)(F)F)c(=O)[nH]c2=O)[C@H](O[Si](C)(C)C(C)(C)C)[C@]12OS(=O)(=O)C=C2N | 14 µM | 17 | < 5.21 | 6.11 | 6.09 and < 5.21 |  |  |
| Cc1cn([C@@H]2O[C@H](CO[Si](C)(C)C(C)(C)C)[C@@]3(OS(=O)(=O)C=C3N)[C@H]2O[Si](C)(C)C(C)(C)C)c(=O)nc1N(C)C | 62 µM | 388 |  |  |  | 6.80 | < 4.49 |
| CC(C)(C)[Si](C)(C)OC[C@H]1O[C@@H](n2c(C#N)cc(=O)[nH]c2=O)[C@H](O[Si](C)(C)C(C)(C)C)[C@]12OS(=O)(=O)C=C2N | 11 µM | 3 | < 5.18 | 5.68 | 5.44 | 5.44 |  |
| COC(=N)c1cc(=O)[nH]c(=O)n1[C@@H]1O[C@H](CO[Si](C)(C)C(C)(C)C)[C@@]2(OS(=O)(=O)C=C2N)[C@H]1O[Si](C)(C)C(C)(C)C | 11 µM | 4.1 | < 5.20 | 5.96 | 5.57 and < 5.20 |  |  |
| CC(C)(C)[Si](C)(C)OC[C@H]1O[C@@H](n2cc(F)c(=O)[nH]c2=O)[C@H](O[Si](C)(C)C(C)(C)C)[C@]12OS(=O)(=O)C=C2N | 5 µM | 10 | < 5.17 | 6.47 | 6.30 and < 5.89 |  |  |
| CNc1ccn([C@@H]2O[C@H](CO[Si](C)(C)C(C)(C)C)[C@@]3(OS(=O)(=O)C=C3N)[C@H]2O[Si](C)(C)C(C)(C)C)c(=O)n1 | 12 µM | 18 | < 5.17 | 5.47 | 6.17 and < 5.17 |  |  |
| CN(C)c1ccn([C@@H]2O[C@H](CO[Si](C)(C)C(C)(C)C)[C@@]3(OS(=O)(=O)C=C3N)[C@H]2O[Si](C)(C)C(C)(C)C)c(=O)n1 | > 166 µM | 252 | < 3.78 | 6.12 |  |  |  |
